Screening results: PubChem, Sanford-Burnham Center for Chemical Genomics
CHOP UPR activ = activators of apoptotic arm of unfolded protein response (CHOP); CHO-CHOP luciferase reporter, UPR activation, luminescence; percent of tunicamycin response over DMSO baseline; activation, % at 10 µM; hit rate 0.34% among 330,000; AID 449763;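 active = at 10 µM dose, activation of 40% or more, normalized to positive control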
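System: CHO-CHOP luciferase reporter cell line; amount: 500 cells/well; buffer or medium: F12 medium containing 10% fetal bovine serum; incubation: 6 h compound exposure at 37 °C after overnight seeding; measured by: luciferase luminescence after 10 min with Steady-Glo reagent; evaluation: % reporter activation, DMSO baseline versus tunicamycin full activation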
UPR XBP1 act = activators of adaptive arm of unfolded protein response (XBP1) | hit rate 0.33% among 330,000 | CHO-XBP1 luciferase reporter, IRE1-XBP1 UPR activation, luminescence; percent of tunicamycin response, DMSO as zero | AID 463104 | activation, % at 20 µM;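 active = versus positive control, 20 µM dose yields 30% or more activation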
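Test system: CHO-XBP1 luciferase reporter cells | Buffer or medium: Serum-containing F12 medium, 10% FBS | Schedule: 6 h compound exposure at 37 °C, 5% CO2 | Detection: Steady-Glo luciferase glow luminescence, 10 min after reagent addition | Read-out basis: Activation, % of tunicamycin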
UBC13 polyUb = blocks human UBC13 polyubiquitin chain formation; TR-FRET; inhibition, % at 20 µM; hit rate 0.47% among 330,000; AID 485273; in the data active = inhibition above about 45%, passing the limit was not always enough; inconclusive = no clear call, values can overlap the other calls
Target sequence (P61088 whole entry, looked up): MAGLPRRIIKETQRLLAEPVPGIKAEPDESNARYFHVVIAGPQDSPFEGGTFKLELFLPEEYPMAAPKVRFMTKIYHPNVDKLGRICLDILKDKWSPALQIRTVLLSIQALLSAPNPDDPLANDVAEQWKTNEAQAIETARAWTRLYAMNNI
Mdm2 MdmX PPI = inhibitors of human Mdm2/MdmX interaction; AID 485346; hit rate 3% among 330,000; inhibition, % at 8 µM; SaOS-2 split-luciferase Mdm2/MdmX complementation, luminescence;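 active = inhibition of at least 50% at 8 µM in the primary screen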
Apaf1 inhib = blocks human Apaf-1 apoptosome activity. O14727. reconstituted apoptosome caspase-3 activity, DEVD-Rh110 fluorescence. inhibition, % at 20 µM. hit rate 0.71% among 330,000; active = inhibition of at least 40% at 20 µM
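System: Apoptosome proteins | Medium: Hepes pH 7.5 with detergent and BSA | Also added: Cytochrome c trigger plus (Z-DEVD)2-Rh110 caspase-3 substrate | Incubation: 30 min compound preincubation, 50 min activation, room temperature | Detection: Rhodamine 110 fluorescence at Ex 480/Em 540 nm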
Mdm2-MdmX conf = human Mdm2/MdmX binding inhibition, confirmed | inhibition, % at 8 µM | shares compounds with Mdm2 MdmX PPI | luminescent assay | hit rate 55% among 10,000; in the data active = inhibition above about 40%
Full FLuc ctr = counter-screen for Mdm2/MdmX inhibitors: full-length luciferase; shares compounds with Mdm2 MdmX PPI; hit rate 77% among 6,200; inhibition, % at 8 µM; SaOS-2 full-length luciferase counterscreen, luminescence;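 active = mean inhibition at 8 µM reaching about 37%, which flags the compound as non-specific, limit read from the data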;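 also: p53-null SaOS-2 cells with luciferase driven by a doxycycline-inducible promoter; compound on cells about two nights before reading with doxycycline added after day one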
Each line names hits and unclear results; the compound was inactive in the other large screens (follow-up assays come after a bar, where shown); ! = repeats disagree. The list is not random: actives were taken first. Their share in the collection is about 4.1%.

CN(C(=S)Nc1ccc(SC(F)F)cc1)C(c1ccccc1)c1ccccc1	Mdm2 MdmX PPI 56 | Mdm2-MdmX conf inactive
Cc1ccc(NC(=O)COc2ccccc2CNC(C)(C)CC(C)(C)C)cc1	Mdm2 MdmX PPI 90.3 | Mdm2-MdmX conf 53.0 | Full FLuc ctr 58.7
CCCCc1cc(=O)oc2cc(OC(C)C(=O)NCCN3CCOCC3)c(Cl)cc12 (stereo unspecified)	none
CC(C)(C)c1nnc(N/N=C/c2ccccc2O)n(N)c1=O	Mdm2 MdmX PPI 59 | Mdm2-MdmX conf 82 | Full FLuc ctr inactive
O=c1oc2ccccc2cc1-c1cn2ccccc2n1	Mdm2 MdmX PPI 76.1 | Mdm2-MdmX conf 62.1 | Full FLuc ctr 72.0
Cn1c(=O)c(C#N)c(-c2ccc(F)cc2)c2cc(C(=O)c3cc(Cl)cc(Cl)c3O)cnc21	Mdm2 MdmX PPI 82.8 | Mdm2-MdmX conf 87.0 | Full FLuc ctr inactive
C=C(C)COc1ccc(-c2[nH]ncc2-c2ccc(OC)cc2)c(O)c1	Mdm2 MdmX PPI 63 | Mdm2-MdmX conf 65 | Full FLuc ctr inactive
Cc1ccc(S(=O)(=O)N2CCN(C(=O)CN3CCCSc4ccccc43)CC2)cc1	none
O=C(Nc1nc(-c2ccccn2)cs1)c1cccc(S(=O)(=O)N2CCOCC2)c1	Mdm2 MdmX PPI 77.3 | Mdm2-MdmX conf 79.3 | Full FLuc ctr inactive
COc1ccc2[nH]c(=O)c3c(c2c1)OC(C)(C)C=C3	Mdm2 MdmX PPI 90 | Mdm2-MdmX conf 75 | Full FLuc ctr 57
Cn1c2c(c(=O)n(C)c1=O)C1c3cc(Cl)ccc3OCC1CO2 (stereo unspecified)	none
Cc1ccc(NC2CCCN(C(=O)c3cccs3)C2)cc1C (stereo unspecified)	none
O=C1Nc2ccccc2O/C1=C\c1c(F)cccc1Cl	Mdm2 MdmX PPI 60.0 | Mdm2-MdmX conf 42.0 | Full FLuc ctr 60.2
COc1ccc(CCNc2c(C)c(C)nc3ncnn23)cc1	Mdm2 MdmX PPI 50 | Mdm2-MdmX conf 46 | Full FLuc ctr 69
COc1ccc(OC)c(N(CC(=O)NCC2CCCO2)S(=O)(=O)c2ccccc2)c1 (stereo unspecified)	none
COc1ccc(C(=O)O/N=C(\N)c2ccccc2)c(OC)c1	Mdm2 MdmX PPI 93 | Mdm2-MdmX conf 77 | Full FLuc ctr 164
Cc1ccc(C(=O)O/N=C(\N)c2ccccn2)cc1	Mdm2 MdmX PPI 90.6 | Mdm2-MdmX conf 89.3 | Full FLuc ctr inactive
O=S(=O)(c1ccc2c(c1)C(=NO)c1cc(S(=O)(=O)N3CCCCC3)ccc1-2)N1CCCCC1	CHOP UPR activ 149, UPR XBP1 act 134, Mdm2 MdmX PPI 95 | Mdm2-MdmX conf 99 | Full FLuc ctr inactive
COc1ccc(-c2nc(N)ncc2-c2ccccc2)c(O)c1	none
Cc1ccc(C(=O)NCN2CCN(c3ccccc3)CC2)cc1	none
O=C(CN1C(=O)/C(=C2/SC(=S)N(CCS(=O)(=O)O)C2=O)c2ccccc21)Nc1cccc(Br)c1	none
O=C1CCCc2oc3c(c21)CCCC3	none
O=C(NC1CCCCC1)C(c1cccnc1)N(C(=O)CCl)c1ccccc1Cl (stereo unspecified)	Mdm2 MdmX PPI 95.2 | Mdm2-MdmX conf 99.2 | Full FLuc ctr 58.7
CCOc1cc(/C=N/NC(=O)Cn2nc([N+](=O)[O-])cc2C)cc(Br)c1OCc1ccccc1F	Mdm2 MdmX PPI 51 | Mdm2-MdmX conf inactive
CC1=C(C)Cc2c(OC(=O)c3ccccc3)ccc(OC(=O)c3ccccc3)c2C1	none
CCN(CC)CCCN(C(=O)c1cccc(C)c1)c1nc(-c2ccc(OC)cc2)cs1	Mdm2 MdmX PPI 55.9 | Mdm2-MdmX conf inactive | Full FLuc ctr 83.6
Cc1ccc(S(=O)(=O)N2CCOCC2)cc1C(=O)Nc1nc(-c2ccccn2)cs1	Mdm2 MdmX PPI 76.1 | Mdm2-MdmX conf 65.2 | Full FLuc ctr inactive
COc1ccc(-c2oc3ccccc3c2C#Cc2cncn2C)cc1	Mdm2 MdmX PPI 72 | Mdm2-MdmX conf 61 | Full FLuc ctr 44
Cc1ccc(-c2sc(C(=O)NN)c(C)c2C#N)cc1	none
O=C(CN1C(=O)NC2(CCCc3ccccc32)C1=O)Nc1cc(F)ccc1F (stereo unspecified)	none
N#Cc1c(SCC(=O)Nc2nccs2)nc2c(c1-c1ccco1)CCCC2	Mdm2 MdmX PPI 51 | Mdm2-MdmX conf inactive
Cc1ccc(NC(=O)c2ccccc2NS(=O)(=O)c2ccc(Cl)s2)cc1S(=O)(=O)N1CCOCC1	UBC13 polyUb inconclusive, Mdm2 MdmX PPI 66 | Mdm2-MdmX conf 45 | Full FLuc ctr 52
Cn1nnnc1Sc1ncnc2scc(-c3ccc4c(c3)OCO4)c12	Mdm2 MdmX PPI 71 | Mdm2-MdmX conf inactive
COc1ccc(C(=O)C(/C=N/O)=N/Nc2ccc(F)cc2)cc1	none
CCOc1cc(CNc2ccc3c(c2)OCCO3)cc(Br)c1OCC(N)=O	none
O=C(O)CCn1c(SCCOc2ccccc2)nc2ccccc21	none
CCOc1ccc(C(=O)NC(=S)Nc2ccccn2)cc1[N+](=O)[O-]	Mdm2 MdmX PPI 88 | Mdm2-MdmX conf inactive
Cc1ccc2cccc(NC(=O)c3ccc(Br)o3)c2n1	Mdm2 MdmX PPI 61 | Mdm2-MdmX conf 63 | Full FLuc ctr 55
O=C(CCc1ccccc1)NNC(=O)C1CCCCC1	none
N=c1oc2ccc3ccccc3c2cc1C(N)=S	Mdm2 MdmX PPI 86.8 | Mdm2-MdmX conf 45.8 | Full FLuc ctr 66.3
O=C(CSc1nc2ccccc2s1)N/N=C/c1ccccc1C(=O)O	Mdm2 MdmX PPI 66.0 | Mdm2-MdmX conf 81.8 | Full FLuc ctr 118.5
Cc1ccc2oc3nc(C)c(C(=O)Nc4cccc(C(F)(F)F)c4)cc3c(=O)c2c1	none
Cc1ccc(-n2c(CSc3nc(C)cc(C)n3)nnc2SCC(=O)N2CCCC2)cc1	none
CN(C(=O)Cn1nnc(-c2cccnc2)n1)C1CCCCC1	none
COc1ccc(-c2nsc3c(N4CCCCC4C)ncnc23)cc1 (stereo unspecified)	Mdm2 MdmX PPI 84 | Mdm2-MdmX conf 91 | Full FLuc ctr inactive
COc1ccc(S(=O)(=O)Oc2ccccc2C(=S)N2CCOCC2)cc1	none
CC(C1CC2CCC1C2)n1c(-c2ccco2)n[nH]c1=S (stereo unspecified)	none
